A short description of experiment [1]: Displacement of [3H]epibatidine from Torpedo californica muscle-type nAChR after 90 mins by liquid scintillation counting. Format: tissue-based, Tetronarce californica. The procedure, abridged:
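Torpedo californica electric organ membranes, homogenised and washed in HSS, 60−70 μg per sample. Incubated with (±)-[3H]epibatidine for 90 min at 22 °C; (−)-nicotine defined nonspecific binding. Filtered through PEI-soaked GF/B filters and counted by scintillation. […] Mean ± SEM of 3–5 experiments.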
On the technique in general: Loss of bound radioactivity is the signal in a displacement assay; it reports binding, not function.

For experiment [2], the target named is T1, Neuronal acetylcholine receptor subunit alpha-7 (Homo sapiens, UniProt P36544). In words: Antagonist activity at human alpha7 nAChR expressed in GH3 cells by Ca2+/Fluo-4 assay. It is filed as cell-based.
The target of experiment [3] is T2, Muscarinic acetylcholine receptor M2 (Sus scrofa, UniProt P06199).
T2 sequence (P06199 whole entry): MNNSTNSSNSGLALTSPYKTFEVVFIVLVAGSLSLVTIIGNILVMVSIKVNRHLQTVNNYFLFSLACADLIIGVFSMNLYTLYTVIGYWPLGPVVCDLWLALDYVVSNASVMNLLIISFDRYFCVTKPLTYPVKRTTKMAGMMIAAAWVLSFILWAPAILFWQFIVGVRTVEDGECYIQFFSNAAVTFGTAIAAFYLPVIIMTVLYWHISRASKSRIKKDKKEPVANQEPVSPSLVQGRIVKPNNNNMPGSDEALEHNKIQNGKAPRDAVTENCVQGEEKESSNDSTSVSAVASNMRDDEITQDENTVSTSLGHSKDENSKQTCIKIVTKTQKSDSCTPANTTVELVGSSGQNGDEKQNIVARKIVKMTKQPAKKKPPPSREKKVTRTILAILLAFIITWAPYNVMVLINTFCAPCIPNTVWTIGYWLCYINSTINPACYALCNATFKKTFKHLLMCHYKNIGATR
In words: Displacement of [3H]NMS from pig muscarinic M2 receptor after 120 mins by liquid scintillation counting.

The target of experiment [4] is T1, Neuronal acetylcholine receptor subunit alpha-7. In words: Ratio of toxiferine-I IC50 to compound IC50 for human alpha7 nAChR expressed in GH3 cells by Ca2+/Fluo-4 assay. It is filed as cell-based.

The term Ki denotes the equilibrium dissociation constant of an inhibitor or competing ligand from its target. Low readings indicate tighter binding, high ones weaker binding. In general, EC50 refers to the concentration at which the effect is half-maximal. Low values mean higher potency in that assay, high ones lower potency in that assay.

T1 sequence (P36544 whole entry): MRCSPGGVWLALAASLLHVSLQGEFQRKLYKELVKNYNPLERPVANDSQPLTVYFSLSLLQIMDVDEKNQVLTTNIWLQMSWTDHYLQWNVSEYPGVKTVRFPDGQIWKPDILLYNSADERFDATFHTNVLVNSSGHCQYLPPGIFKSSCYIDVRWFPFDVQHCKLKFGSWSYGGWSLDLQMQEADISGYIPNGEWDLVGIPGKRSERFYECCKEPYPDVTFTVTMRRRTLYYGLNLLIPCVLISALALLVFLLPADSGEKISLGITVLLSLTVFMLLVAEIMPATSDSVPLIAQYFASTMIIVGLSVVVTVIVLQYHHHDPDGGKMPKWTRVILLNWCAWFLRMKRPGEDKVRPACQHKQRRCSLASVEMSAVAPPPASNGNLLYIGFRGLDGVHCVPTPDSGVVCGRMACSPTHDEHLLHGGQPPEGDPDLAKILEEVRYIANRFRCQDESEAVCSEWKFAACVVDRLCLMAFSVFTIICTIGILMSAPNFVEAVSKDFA

For the molecule `CC[C@@H]1CN2CC[C@@]34c5ccccc5N5/C=C6/[C@H]7C[C@@H]8N(CC[C@@]89c8ccccc8N(/C=C(/[C@H]1C[C@H]23)[C@H]54)[C@@H]69)C[C@H]7CCO`, in experiment [1], the Ki is 390 nM. For the same molecule, the results for the IC50 in experiment [2] (read-out: IC50) and in experiment [2] (read-out: pIC50 (converted)) were 2200 nM and 2340 nM, respectively. This molecule also came in with a concentration giving a half-maximal response (EC50) in experiment [3] of 410 nM.
`C1=C2CN3CC[C@]45c6ccccc6N6[C@@H]7OCC=C8CN9CC[C@]%10%11c%12ccccc%12N([C@H](OC1)[C@@H]([C@H]64)[C@H]2C[C@H]35)[C@H]%10[C@H]7[C@H]8C[C@H]9%11` [CARACURINE V] gave an inhibition constant Ki in experiment [1] greater than 100000 nM. The molecule further yielded an EC50 in experiment [3] of 436 nM.
In the case of `CC[C@@H]1C[N+]2(C)CC[C@@]34c5ccccc5N5/C=C6/[C@H]7C[C@H]8[C@@]9(CC[N+]8(C)C[C@H]7CCO)c7ccccc7N(/C=C(/[C@H]1C[C@@H]32)[C@H]54)[C@@H]69` (some centres not stated), in experiment [4], the Ratio IC50 amounted to 10. In experiment [1], this molecule displayed a Ki of 455 nM. In addition, the IC50 is 590 nM in experiment [2] (read-out: IC50) and 603 nM in experiment [2] (read-out: pIC50 (converted)). The molecule further came in with a 50% effective concentration (EC50) in experiment [3] of 320 nM.
`CC[C@@H]1C[N+]2(Cc3ccc([N+](=O)[O-])cc3)CC[C@@]34c5ccccc5N5/C=C6/[C@H]7C[C@H]8[C@@]9(CC[N+]8(Cc8ccc([N+](=O)[O-])cc8)C[C@H]7CC)c7ccccc7N(/C=C(/[C@H]1C[C@@H]32)[C@H]54)[C@@H]69` (some centres not stated) had an inhibitory constant (Ki) in experiment [1] of 81.9 nM. For the same molecule, the IC50 was 21000 nM in experiment [2] (read-out: IC50) and 21400 nM in experiment [2] (read-out: pIC50 (converted)). In experiment [3], it took 49 nM to reach a half-maximal effect (EC50).
`C=CC[N+]12CC[C@@]34c5ccccc5N5/C=C6/[C@H]7C[C@H]8[C@@]9(CC[N+]8(CC=C)C[C@H]7CC)c7ccccc7N(/C=C(/[C@@H](C[C@@H]31)[C@H](CC)C2)[C@H]54)[C@@H]69` (some centres not stated) yielded a Ki in experiment [1] of 75.1 nM. The molecule further returned an EC50 in experiment [3] of 36 nM.
For `C=CC[N+]12CC[C@@]34c5ccccc5N5/C=C6/[C@H]7C[C@H]8[C@@]9(CC[N+]8(CC=C)C[C@H]7CCO)c7ccccc7N(/C=C(/[C@@H](C[C@@H]31)[C@H](CC)C2)[C@H]54)[C@@H]69` (some centres not stated), the affinity in experiment [1] corresponds to a Ki of 250 nM. In addition, the figures for the IC50 in experiment [2] (read-out: IC50) and in experiment [2] (read-out: pIC50 (converted)) were 3100 nM and 3160 nM, respectively. The molecule further showed an EC50 in experiment [3] of 12 nM.
Molecule `C=CC[N@@+]12CC[C@@]34c5ccccc5N5/C=C6/[C@H]7C[C@H]8[C@@]9(CC[N@@+]8(CC=C)C/C7=C/CO)c7ccccc7N(/C=C(/[C@@H](C[C@@H]31)/C(=C\CO)C2)[C@H]54)[C@@H]69` [ALCURONIUM] displayed a Ki in experiment [1] of 234 nM. This molecule also had an EC50 in experiment [3] of 2 nM.
`C[N+]12CC[C@@]34c5ccccc5N5/C=C6/[C@H]7C[C@H]8[C@@]9(CC[N+]8(C)C/C7=C/CO)c7ccccc7N(/C=C(/[C@@H](C[C@@H]31)/C(=C\CO)C2)[C@H]54)[C@@H]69` (some centres not stated): in experiment [1], the Ki was determined as 14 nM. Also, the midpoint of the response in experiment [3], the EC50, lay at 96 nM.
Molecule `CC[C@@H]1C[N+]2(Cc3ccc([N+](=O)[O-])cc3)CC[C@@]34c5ccccc5N5/C=C6/[C@H]7C[C@H]8[C@@]9(CC[N+]8(Cc8ccc([N+](=O)[O-])cc8)C[C@H]7CCO)c7ccccc7N(/C=C(/[C@H]1C[C@@H]32)[C@H]54)[C@@H]69` (some centres not stated) had a Ki in experiment [1] of 290 nM. Besides, the IC50 was 4200 nM in experiment [2] (read-out: IC50) and 4170 nM in experiment [2] (read-out: pIC50 (converted)). In addition, the response in experiment [3] was half-maximal at 32 nM (EC50).
In experiment [1], `CC[C@@H]1CN2CC[C@@]34c5ccccc5N5/C=C6/[C@H]7C[C@@H]8N(CC[C@@]89c8ccccc8N(/C=C(/[C@H]1C[C@H]23)[C@H]54)[C@@H]69)C[C@H]7CC` returned a Ki of 669 nM. In addition, the IC50 in experiment [2] (read-out: IC50) is 3300 nM; in experiment [2] (read-out: pIC50 (converted)), 3310 nM. Also, the EC50 in experiment [3] was 500 nM.
Turning to `CC[C@@H]1C[N+]2(C)CC[C@@]34c5ccccc5N5/C=C6/[C@H]7C[C@H]8[C@@]9(CC[N+]8(C)C[C@H]7CC)c7ccccc7N(/C=C(/[C@H]1C[C@@H]32)[C@H]54)[C@@H]69` (some centres not stated), the Ratio IC50 in experiment [4] is 10. In experiment [1], this molecule had a Ki of 150 nM. Further, the IC50 was 820 nM in experiment [2] (read-out: IC50) and 813 nM in experiment [2] (read-out: pIC50 (converted)). In experiment [3], this molecule registered a 50% effective concentration (EC50) of 260 nM.
Take `C=CC[N+]12CC[C@@]34c5ccccc5N5[C@@H]6OC=C7C[N+]8(CC=C)CC[C@]9%10c%11ccccc%11N([C@@H]%11OCC=C(C1)[C@H](C[C@@H]32)[C@@H]%11[C@H]54)[C@H]9[C@H]6[C@H]7C[C@@H]%108` (some centres not stated): the Ki in experiment [1] was found to be 1500 nM. Moreover, a half-maximal effect in experiment [3] (EC50) was put at 11 nM.
The molecule `C[N+]12CC[C@@]34c5ccccc5N5[C@@H]6OC=C7C[N+]8(C)CC[C@]9%10c%11ccccc%11N([C@@H]%11OCC=C(C1)[C@H](C[C@@H]32)[C@@H]%11[C@H]54)[C@H]9[C@H]6[C@H]7C[C@@H]%108` (some centres not stated) had a Ki in experiment [1] of 5200 nM. It took 8 nM to reach a half-maximal effect in experiment [3] (EC50).
